Compound activity from PubChem BioAssay.
HIF act: HIF pathway transcriptional activation | U2OS HRE-luciferase reporter, luminescence; normalized: DMSO 0%, desferrioxamine 100% | activation, % at 7.5 µM (by protocol) | 0.32% of 300,000 active;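 active = mean activation of at least 10% of the iron chelator positive control signal, with at least half of replicates also reaching 10%; inconclusive = mean and replicate majority disagree about reaching 10%; inactive = mean and most replicates under 10%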
T cruzi inh: blocks replication of Trypanosoma cruzi; T. cruzi beta-gal in NIH3T3, luminescence, 90 h; inhibition, % (concentration not given with the values); 1.4% of 300,000 active; AID 1885;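 active = mean inhibition across valid replicates above about 55%, limit read from the data; inconclusive = mean below that limit but half or more replicates reach it; inactive = mean below it, under half of replicates reach it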;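 also: signal also drops with host cell toxicity which is not excluded here; higher percent means less beta-gal luminescence so fewer parasites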
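Incubation – ≥90 h infection period, 3 h prior cell attachment · System – NIH/3T3 fibroblasts plus reporter T. cruzi · Doses – compound pinned at 50 nL/well, DMSO · Read-out basis – percent inhibition of parasite-derived β-gal signal · Signal – luminescent β-galactosidase signal after 60 min lysis · Also added – 5000 T. cruzi trypomastigotes/well · Medium – Low-serum DMEM with 2% FBS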
Calb FLC: C. albicans growth modulation with fluconazole; AID 1979; 0.57% of 300,000 active; growth inhibition, % (no concentration beside the values); C. albicans CaCi-2 (fluconazole-resistant clinical isolate) + fluconazole, Alamar Blue growth, 48 h;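 active = growth inhibition above about 58% in most replicates, limit read from the data, passing the limit was not always enough; inconclusive = exactly half the replicates above a set limit; inactive = most replicates below a set limit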;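 also: all wells also contain fluconazole at 8 µg/ml as a sub-toxic cotreatment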
HSF1 inh: HSF1 inhibition; NIH3T3-HGL HSE-luciferase, MG132-induced, luminescence 8 h; active compounds read low; activity change, negative = inhibition, % at 7.5 µM (by protocol); 0.77% of 300,000 active; AID 2098;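 active = more than half of replicate wells show activity change below -50%, luminescence cut by over half; inconclusive = some wells, but at most half, below -50%; inactive = no replicate well below -50%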;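 also: luciferase reports HSF-1 transcriptional activity via heat shock element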
HSF1 activator: increases HSF-1 driven luciferase reporter signal. NIH3T3-HGL HSF-1 luciferase reporter, MG132, 8 h; 100% = twice DMSO control signal. activation, % at 9 µM. 1.7% of 300,000 active;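 active = mean replicate activation of at least 50% with a set share of replicates each reaching 50%; inconclusive = only one of those two conditions met; inactive = mean below 50% and too few replicates reaching it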
A number is an active result; n = inactive; u = inconclusive; x = no result shown. Shown are actives, neighbours in structure and some others; about 4.4% of the full set was active somewhere.

SMILES | HIF act | T cruzi inh | Calb FLC | HSF1 inh | HSF1 activator
Cc1ccc2nc(C)cc(N/N=C/c3cccc(O)c3)c2c1 | n | n | n | n | n
Cc1ccc(-c2cc(-c3ccc(C)cc3O)[nH]n2)cc1 | n | n | n | n | 71
Cc1cccnc1NC(=S)NC(=O)/C=C/c1ccco1 | n | n | n | n | u
Cc1nc2c(-c3ccc(F)cc3)cnn2c2c1CCC2 | n | n | n | n | 52
CCOC(=O)C1CCN(S(=O)(=O)c2cccc3nonc23)CC1 | n | n | n | n | n
COc1ccc(-c2cn3cc(C)ccc3n2)cc1Br | n | n | n | n | 66
Cc1cc(-c2nnc(CCC(=O)N(C)CCc3ccccc3)o2)no1 | n | n | n | n | n
Cc1ccc(Nc2nc(N)nc(CN3CCCCCC3)n2)c(C)c1 | n | n | n | n | n
O=C(NNC(=O)c1cc([N+](=O)[O-])ccc1Cl)c1cccnc1 | x | x | n | x | x
CCc1cccc2c(C(=O)COC(=O)c3ccc([N+](=O)[O-])s3)c[nH]c12 | n | 64.4 | n | -68.8 | n
Cc1cc(=O)c(C(=O)OC(C)C(=O)NC(N)=O)nn1-c1ccc(Cl)cc1 (stereo unspecified) | n | n | n | n | n
O=C(NNC(=O)c1cccnc1SCc1cccc([N+](=O)[O-])c1)c1ccccn1 | 30 | 65 | u | n | n
Fc1ccc(N2CCN(C(=S)NCc3ccco3)CC2)cc1 | n | n | n | n | n
CCCOc1ccc(OCCSc2ncccn2)cc1 | n | n | n | n | 72
O=C(Nc1cccc(-c2cn3c(n2)SCC3)c1)c1ccc(Br)o1 | x | x | 121 | x | x
O=S(=O)(NCC(c1cccnc1)N1CCN(c2ccccc2)CC1)c1cc(F)ccc1F (stereo unspecified) | n | 76 | n | x | x
Cn1cc(CCNC(=O)CC2C(=O)NCCN2Cc2cccc(Oc3ccccc3)c2)cn1 (stereo unspecified) | n | n | n | -69 | n
CCOC(=O)Nc1ccc2c(c1)N(C(=O)CN1CCN(C)CC1)c1ccccc1S2 | n | 71 | n | n | u
c1ccc(-c2cc(CSc3nc4ccccc4[nH]3)on2)cc1 | n | n | n | n | 60.9
COc1cccc(CN2CCC(N(CCc3ccccc3)Cc3ccccc3)CC2)c1OC | 582 | n | n | n | n
Oc1ccc(F)cc1-c1cc(-c2ccc3c(c2)OCCO3)n[nH]1 | n | n | n | n | 105.3
CCCCCN(C(=O)CCC(=O)OC(C)C(=O)Nc1cccc(C#N)c1)c1c(N)n(CCCC)c(=O)[nH]c1=O (stereo unspecified) | n | n | n | n | n
O=C(C[n+]1ccccc1)Nc1ccccc1[N+](=O)[O-] | n | n | n | n | n
CC(=O)C1=C(c2cccc([N+](=O)[O-])c2)N(C(C)=O)n2c(C)nnc2S1 | n | n | n | n | n
CCC(C)(C(=O)Nc1c(C)cccc1C)N(C)C(=O)c1ccc2ccccc2n1 (stereo unspecified) | n | n | n | n | n
SMILES | HIF act | T cruzi inh | Calb FLC | HSF1 inh | HSF1 activator
COc1ccc(O)c(/C=C(\C#N)C(=O)Nc2ccccn2)c1 | n | n | n | n | n
COc1ccc(-c2ccnc3c(C(=O)O)cnn23)cc1 | n | n | n | n | n
Cc1cc(C)c2c(=O)n(CC(=O)Nc3ccc(Cl)cc3)sc2n1 | n | 60.3 | n | n | n
CC(C)n1cc(CN2CCC(C(=O)Nc3cccc(-c4cccc(Cl)c4)c3)CC2)cn1 | n | n | n | n | n
Cc1cc(NC(=O)CC2CCCC2)ccc1Br | n | n | n | n | n
O=C(NCC1CC1)c1cc([N+](=O)[O-])cc([N+](=O)[O-])c1 | n | 61.2 | n | n | n
O=c1[nH]c(SCc2nc3ccccc3c(=O)n2-c2ccccc2C(F)(F)F)nc2ccccc12 | x | n | n | x | x
Cn1nc([N+](=O)[O-])c(C(C#N)c2nc3ccccc3n2C)c(Cl)c1=O (stereo unspecified) | n | n | n | n | 61
OCC1(Cc2ccc(Cl)cc2)CCN(Cc2ccc(Oc3ncccn3)cc2)CC1 | n | 59 | n | n | n
Cc1ccc2nc(N(CCCN(C)C)C(=O)c3ccc(Br)s3)sc2c1 | n | 61.7 | n | n | n
Cc1nc(N/C(N)=N/S(=O)(=O)c2ccc([N+](=O)[O-])cc2)nc2ccccc12 | n | 56 | n | n | n
COc1ccc(N2CCN(C(c3ccccc3)c3nnnn3Cc3ccc(F)cc3)CC2)cc1 (stereo unspecified) | n | n | n | n | n
CN(CC(=O)Nc1cccc(F)c1)C(=O)CSc1ccccc1 | n | n | n | n | n
CCN1C(=O)C(CC(=O)Nc2ccc(Br)cc2)N(CCCc2ccccc2)C1=S (stereo unspecified) | n | 55.8 | n | n | n
CCC1CCc2sc(C(=O)N(C)CC(=O)Nc3ccc(OC)cc3)cc2C1 (stereo unspecified) | n | n | n | n | n
CC(=O)Nc1ccc(NC2=C(Cl)C(=O)c3ccccc3C2=O)cc1 | n | u | n | n | n
Cc1ccc2c(c1)COc1c3ccc(C(=O)NCC4CC4)cc3nn1-2 | n | n | n | n | n
C(=N\Nc1nc2ccccc2[nH]1)/c1c[nH]c2ccccc12 | n | u | n | n | 309.0
CCc1ccc(NC(=O)c2cc(-c3ccco3)on2)cc1 | n | n | n | n | 80
COc1ccc2c(c1)CCC(C)N2C(=O)C(=O)c1c[nH]c2ccccc12 (stereo unspecified) | n | n | n | n | n
Cc1ccc(-n2nnnc2C(Cl)(Cl)c2nnnn2-c2ccc(C)cc2)cc1 | n | 63 | 103 | n | n
O=[N+]([O-])c1cc(/C=N/Nc2nc3ccccc3[nH]2)c(O)cc1O | n | n | 87.8 | n | 304.6
c1ccc(N=Nc2ccc3cccccc2-3)cc1 | u | n | n | n | 75.4
CC12CCC(=O)N1C(C(=O)NNC(=O)c1ccc(F)cc1)CS2 (stereo unspecified) | n | n | n | n | n
CS(=O)(=O)N(CC(=O)Nc1ccccc1C(=O)NCc1ccco1)c1ccccc1F | n | n | n | n | n
SMILES | HIF act | T cruzi inh | Calb FLC | HSF1 inh | HSF1 activator
O=C(NCCc1c[nH]c2ccccc12)c1ccc([N+](=O)[O-])cc1 | n | n | n | n | n
Cn1c(N)c(C(=O)COC(=O)CCCOc2ccc(Cl)cc2Cl)c(=O)n(C)c1=O | n | n | n | n | n
CCCCC(=O)NC(c1ccccc1Cl)c1ccc2cccnc2c1O (stereo unspecified) | 128 | n | n | u | n
COc1ccccc1OCc1nnc(SCC(=O)Nc2nnc(C3CC3)s2)n1C | n | n | n | n | n
CC(CCc1ccccc1)NC(=O)c1cccc([N+](=O)[O-])c1 (stereo unspecified) | n | n | n | -53 | n
O=c1[nH]c(COc2ccc(Cl)cc2Cl)nc2ccccc12 | n | n | n | n | 85
